# Measured values from ChEMBL document CHEMBL1153848, “Design and synthesis of azolopyrimidoquinolines, pyrimidoquinazolines as anti-oxidant, anti-inflammatory and analgesic activities” (2009).
# Active and inactive are the calls of the source.
# Legend:
# [1] = Antioxidant activity in Sprague-Dawley rat erythrocytes assessed as peroxyl radical-induced hemolysis after 1 hr; format: functional, Erythrocyte
# Brain = experiment: Antioxidant activity in Sprague-Dawley rat brain assessed as inhibition of lipid peroxidation; format: functional, tissue-based
# [2] = Antioxidant activity assessed as ABTS radical scavenging activity at 2 mM; format: functional
# Procedure, shortened: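 ABTS radical scavenging, read as the fall in colour absorbance after MeOH/phosphate buffer (1:1) is added. % inhibition = (A_control − A_test)/A_control × 100. The negative control uses MeOH/phosphate buffer (1:1) in place of compound, the blank omits ABTS, and ascorbic acid is the positive control.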
# Kidney = experiment: Antioxidant activity in Sprague-Dawley rat kidney assessed as inhibition of lipid peroxidation; format: functional, tissue-based
# Mus musculus [3] = experiment: Peripheral analgesic activity in Swiss albino mouse assessed as protection against acetic acid-induced writhing response at 20 mg/kg, po administered 30 mins before acetic acid challenge measured after 1 hr relative to control; format: functional
# Mus musculus [4] = experiment: Central analgesic activity in Swiss albino mouse assessed as thermal stimuli reaction time at 20 mg/kg, po after 30 mins by hot plate method; format: functional
# Procedure, shortened: (§1)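 Swiss mice of both sexes (25–30 g), six per group, on a hot plate held at 53 ± 0.5 °C. Latency was timed to hind-paw licking or jumping, with a 60 s cut-off. It was measured before dosing, then at 15, 30, 60 and 90 min after an oral aqueous suspension at 20 mg/kg. Controls were untreated; oral diclofenac sodium 20 mg/kg was the reference.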
# Rattus norvegicus [5] = experiment: Antiinflammatory activity in Sprague-Dawley rat assessed as protection against carrageenan-induced hind paw edema at 20 mg/kg, po administered 1 hr before carrageenan challenge measured after 3 hrs; format: functional
# Procedure, shortened: (§2)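 Adult female albino rats (150–180 g), fasted 18 h, six per group. Aqueous suspension in distilled water given orally at 20 mg/kg 1 h before subplantar injection of 0.1 mL 1% w/v carrageenan into the left hind paw. Vehicle controls got 0.5 mL water; diclofenac sodium 20 mg/kg po was the reference. Paw volume was measured by mercury plethysmometer before injection and hourly for 4 h. Inhibition = (Ec−Et)/Ec, with edema = (Vt−V0)/V0.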
# Mus musculus [6] = experiment: Central analgesic activity in Swiss albino mouse assessed as thermal stimuli reaction time at 20 mg/kg, po after 90 mins by hot plate method; format: functional; procedure, shortened: as §1
# Mus musculus [7] = experiment: Peripheral analgesic activity in Swiss albino mouse assessed as protection against acetic acid-induced writhing response at 20 mg/kg, po administered 30 mins before acetic acid challenge measured after 30 mins relative to control; format: functional
# Rattus norvegicus [8] = experiment: Antiinflammatory activity in Sprague-Dawley rat assessed as protection against carrageenan-induced hind paw edema at 20 mg/kg, po administered 1 hr before carrageenan challenge measured after 1 hr; format: functional; procedure, shortened: as §2
# Mus musculus [9] = experiment: Peripheral analgesic activity in Swiss albino mouse assessed as protection against acetic acid-induced writhing response at 20 mg/kg, po administered 30 mins before acetic acid challenge measured after 3 hrs relative to control; format: functional
# Rattus norvegicus [10] = experiment: Antiinflammatory activity in Sprague-Dawley rat assessed as protection against carrageenan-induced hind paw edema at 20 mg/kg, po administered 1 hr before carrageenan challenge measured after 2 hrs; format: functional; procedure, shortened: as §2
# Mus musculus [11] = experiment: Peripheral analgesic activity in Swiss albino mouse assessed as protection against acetic acid-induced writhing response at 20 mg/kg, po administered 30 mins before acetic acid challenge measured after 2 hrs relative to control; format: functional
# Mus musculus [12] = experiment: Central analgesic activity in Swiss albino mouse assessed as thermal stimuli reaction time at 20 mg/kg, po after 60 mins by hot plate method; format: functional; procedure, shortened: as §1
SMILES,Activity [1],Activity (Brain),inhibition [2],Activity (Kidney),Activity (Mus musculus [3]),Activity (Mus musculus [4]),Activity (Rattus norvegicus [5]),Activity (Mus musculus [6]),Activity (Mus musculus [7]),Activity (Rattus norvegicus [8]),Activity (Mus musculus [9]),Activity (Rattus norvegicus [10]),Activity (Mus musculus [11]),Activity (Mus musculus [12])
CC(=O)CSc1nc2nc3c(c(-c4ccc(Cl)cc4)c2c(=O)[nH]1)CCC/C3=C/c1ccc(Cl)cc1,8.33%,Active,35.2%,Active,,,,,,,,,,
CSC1=Nc2nc3c(c(-c4ccc(Cl)cc4)c2C(N2CCOCC2)N1)CCC/C3=C/c1ccc(Cl)cc1 (centres undefined),,Active,,Active,47%,8.65 min,37.3%,11.12 min,45.2%,39.2%,27.8%,47.1%,45.2%,10.98 min
CC(=O)C(Sc1nc2nc3c(c(-c4ccc(Cl)cc4)c2c(=O)[nH]1)CCC/C3=C/c1ccc(Cl)cc1)C(C)=O,7.87%,Active,42.6%,Active,54%,8.68 min,38.6%,10.4 min,46%,46.3%,37.3%,48.6%,56.6%,9.8 min
O=C(CSc1nc2nc3c(c(-c4ccc(Cl)cc4)c2c(=O)[nH]1)CCC/C3=C/c1ccc(Cl)cc1)c1ccccc1,6.51%,Active,33.3%,Active,,,,,,,,,,
Nc1ccc(/C=C2/CCCc3c2nc2nc4sc5c(n4c(=O)c2c3-c2ccc(Cl)cc2)ONC5c2cccs2)cc1 (centres undefined),4.64%,Active,29.6%,Active,,,,,,,,,,
CCSc1nc2nc3c(c(-c4ccc(Cl)cc4)c2c(=O)[nH]1)CCC/C3=C/c1ccc(Cl)cc1,5.6%,Active,37%,Active,,,,,,,,,,
CCSc1nc2nc3c(c(-c4ccc(Cl)cc4)c2c(=O)n1CC)CCC/C3=C/c1ccc(Cl)cc1,30.75%,Active,35.2%,Active,,,,,,,,,,
C/C(=N/O)c1sc2nc3nc4c(c(-c5ccc(Cl)cc5)c3c(=O)n2c1C)CCC/C4=C/c1ccc(Cl)cc1,7.22%,Active,48.1%,Active,,,,,,,,,,
CC(=O)c1sc2nc3nc4c(c(-c5ccc(Cl)cc5)c3c(=O)n2c1C)CCC/C4=C/c1ccc(Cl)cc1,6.06%,Active,40.7%,Active,49%,7.54 min,39.2%,12 min,43.5%,46.7%,38.4%,44.2%,53.1%,8.61 min
O=c1/c(=C/c2ccccc2)sc2nc3nc4c(c(-c5ccc(Cl)cc5)c3c(=O)n12)CCC/C4=C/c1ccc(Cl)cc1,5.75%,Active,40.7%,Active,76%,9.16 min,42.3%,11.08 min,73.2%,59.8%,60.3%,59.3%,77.2%,10.78 min
COc1ccc(/C=C/C(=O)c2sc3nc4nc5c(c(-c6ccc(Cl)cc6)c4c(=O)n3c2C)CCC/C5=C/c2ccc(Cl)cc2)cc1,5.9%,Active,22.2%,Active,,,,,,,,,,
CN(C)c1ccc(/C=c2\sc3nc4nc5c(c(-c6ccc(Cl)cc6)c4c(=O)n3c2=O)CCC/C5=C/c2ccc(Cl)cc2)cc1,7.27%,Active,37%,Active,,,,,,,,,,
NNc1nc2nc3c(c(-c4ccc(Cl)cc4)c2c(=O)[nH]1)CCC/C3=C/c1ccc(Cl)cc1,,Active,,Active,,,,,,,,,,
Nc1ccc(/C=C2/CCCc3c2nc2nc4s/c(=C\c5cccs5)c(=O)n4c(=O)c2c3-c2ccc(N)cc2)cc1,6.36%,Active,25.9%,Active,,,,,,,,,,
O=C([O-])Cc1ccccc1Nc1c(Cl)cccc1Cl.[Na+] [DICLOFENAC SODIUM],,,,,55.2%,10 min,42%,13.2 min,46%,52.4%,39%,60.3%,62%,11.4 min
O=c1c2c(-c3ccc(Cl)cc3)c3c(nc2nc2sc4c(n12)ONC4c1ccccc1)/C(=C\c1ccc(Cl)cc1)CCC3 (centres undefined),9.39%,Active,33.3%,Active,53%,7.08 min,34.8%,12.68 min,46.7%,49.6%,36.5%,57.1%,59.3%,9.52 min
CSC1=Nc2nc3c(c(-c4ccc(Cl)cc4)c2C(N2CCNCC2)N1)CCC/C3=C/c1ccc(Cl)cc1 (centres undefined),,Active,,Active,50%,7.93 min,42%,11.5 min,49.5%,43.1%,30.5%,52%,49.4%,10.15 min
O=c1[nH]c(=S)[nH]c2nc3c(c(-c4ccc(Cl)cc4)c12)CCC/C3=C\c1ccc(Cl)cc1,8.33%,Active,44.4%,Active,,,,,,,,,,
COc1ccc(C2NOc3c2sc2nc4nc5c(c(-c6ccc(Cl)cc6)c4c(=O)n32)CCC/C5=C/c2ccc(Cl)cc2)cc1 (centres undefined),7.27%,Active,24.1%,Active,,,,,,,,,,
COc1ccc(/C=c2\sc3nc4nc5c(c(-c6ccc(Cl)cc6)c4c(=O)n3c2=O)CCC/C5=C/c2ccc(Cl)cc2)cc1,4.54%,Active,33.3%,Active,,,,,,,,,,
CSc1nc2nc3c(c(-c4ccc(Cl)cc4)c2c(=O)n1C)CCC/C3=C/c1ccc(Cl)cc1,4.09%,Active,31.5%,Active,,,,,,,,,,
CCSc1nc2nc3c(c(-c4ccc(Cl)cc4)c2c(=O)n1C)CCC/C3=C/c1ccc(Cl)cc1,5.3%,Active,31.5%,Active,,,,,,,,,,
O=c1[nH]c(=S)[nH]c2c1C(c1ccc(Cl)cc1)C1=C(N2)/C(=C/c2ccc(Cl)cc2)CCC1 (centres undefined),12.72%,Active,59.3%,Active,69%,9.42 min,40.2%,11.67 min,60.4%,56.3%,47.3%,62%,74.3%,10.41 min
COc1ccc(NC2NC(SC)=Nc3nc4c(c(-c5ccc(Cl)cc5)c32)CCC/C4=C/c2ccc(Cl)cc2)cc1 (centres undefined),,Active,,Active,52%,8.62 min,25.3%,9.22 min,41.5%,39.8%,37.3%,42.3%,49.3%,9.06 min
